# System: Fibroblast
# Experiment: Multiplex assay against human fibroblast
# Format: toxicity, cell-based
# Procedure, shortened: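 At seeding, live cells were stained with Hoechst33342, BioTracker Green Microtubule Cytoskeleton Dye, MitoTracker Red and Annexin V Alexa Fluor 680. After compound addition they were imaged on a CQ1 microscope at 37°C and 5% CO2, and CellPathfinder machine-learning gating sorted them into Hoechst high-intensity objects or normal cells, with normal cells further split into healthy, pyknosed or fragmented nuclei and pyknosed cells into mitotic or apoptotic. Tubulin, mitochondrial-mass and membrane-permeability phenotypes are given as per cents of cells with healthy nuclei.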
# [1] = 12 h, 1 µM, compound concentration 1 uM, replicate 1
# [2] = 12 h, 1 µM, compound concentration 1 uM, replicate 2
# [3] = 12 h, 10 µM, compound concentration 10 uM, replicate 1
# [4] = 12 h, 10 µM, compound concentration 10 uM, replicate 2
# [5] = 24 h, 1 µM, compound concentration 1 uM, replicate 1
# [6] = 24 h, 1 µM, compound concentration 1 uM, replicate 2
# [7] = 24 h, 10 µM, compound concentration 10 uM, replicate 1
# [8] = 24 h, 10 µM, compound concentration 10 uM, replicate 2
# [9] = 48 h, 1 µM, compound concentration 1 uM, replicate 1
# [10] = 48 h, 1 µM, compound concentration 1 uM, replicate 2
# [11] = 48 h, 10 µM, compound concentration 10 uM, replicate 1
# [12] = 48 h, 10 µM, compound concentration 10 uM, replicate 2
smiles,measurement,setting,value
Cc1ccc(/C(=C\CN2CCCC2)c2ccccn2)cc1 [TRIPROLIDINE],Population Apoptotic (%),[1],52%
same,Population Fragmented Nuclei (%),[1],17%
same,Population Healthy Nuclei (%),[1],64%
same,Population Hoechst High Intensity Objects (%),[1],3%
same,Population Membrane Permeable-Phenotype (%),[1],0%
same,Population Mitochondria Different-Phenotype (%),[1],9%
same,Population Mitotic Cells (%),[1],47%
same,Population Normal (%),[1],96%
same,Population Pyknosed Nuclei (%),[1],18%
same,Population Tubulin-Different-Phenotype (%),[1],29%
same,Total Cell Count,[1],119
same,Population Apoptotic (%),[2],41%
same,Population Fragmented Nuclei (%),[2],28%
same,Population Healthy Nuclei (%),[2],45%
same,Population Hoechst High Intensity Objects (%),[2],4%
same,Population Membrane Permeable-Phenotype (%),[2],1%
same,Population Mitotic Cells (%),[2],58%
same,Population Normal (%),[2],95%
same,Population Pyknosed Nuclei (%),[2],25%
same,Population Tubulin-Different-Phenotype (%),[2],60%
same,Total Cell Count,[2],127
same,Population Apoptotic (%),[3],57%
same,Population Fragmented Nuclei (%),[3],14%
same,Population Healthy Nuclei (%),[3],64%
same,Population Hoechst High Intensity Objects (%),[3],2%
same,Population Membrane Permeable-Phenotype (%),[3],0%
same,Population Mitochondria Different-Phenotype (%),[3],5%
same,Population Mitotic Cells (%),[3],42%
same,Population Normal (%),[3],97%
same,Population Pyknosed Nuclei (%),[3],20%
same,Population Tubulin-Different-Phenotype (%),[3],44%
same,Total Cell Count,[3],139
same,Population Apoptotic (%),[4],50%
same,Population Fragmented Nuclei (%),[4],26%
same,Population Healthy Nuclei (%),[4],52%
same,Population Membrane Permeable-Phenotype (%),[4],9%
same,Population Mitochondria Different-Phenotype (%),[4],9%
same,Population Mitotic Cells (%),[4],50%
same,Population Pyknosed Nuclei (%),[4],21%
same,Population Tubulin-Different-Phenotype (%),[4],59%
same,Total Cell Count,[4],141
same,Population Apoptotic (%),[5],43%
same,Population Fragmented Nuclei (%),[5],17%
same,Population Healthy Nuclei (%),[5],69%
same,Population Hoechst High Intensity Objects (%),[5],4%
same,Population Membrane Permeable-Phenotype (%),[5],1%
same,Population Mitochondria Different-Phenotype (%),[5],3%
same,Population Mitotic Cells (%),[5],56%
same,Population Normal (%),[5],95%
same,Population Pyknosed Nuclei (%),[5],13%
same,Population Tubulin-Different-Phenotype (%),[5],23%
same,Total Cell Count,[5],128
same,Population Apoptotic (%),[6],46%
same,Population Fragmented Nuclei (%),[6],29%
same,Population Healthy Nuclei (%),[6],43%
same,Population Hoechst High Intensity Objects (%),[6],9%
same,Population Membrane Permeable-Phenotype (%),[6],6%
same,Population Mitochondria Different-Phenotype (%),[6],6%
same,Population Mitotic Cells (%),[6],53%
same,Population Normal (%),[6],90%
same,Population Pyknosed Nuclei (%),[6],27%
same,Population Tubulin-Different-Phenotype (%),[6],64%
same,Total Cell Count,[6],121
same,Population Apoptotic (%),[7],47%
same,Population Fragmented Nuclei (%),[7],15%
same,Population Healthy Nuclei (%),[7],68%
same,Population Hoechst High Intensity Objects (%),[7],4%
same,Population Membrane Permeable-Phenotype (%),[7],0%
same,Population Mitochondria Different-Phenotype (%),[7],3%
same,Population Mitotic Cells (%),[7],52%
same,Population Normal (%),[7],95%
same,Population Pyknosed Nuclei (%),[7],15%
same,Population Tubulin-Different-Phenotype (%),[7],41%
same,Total Cell Count,[7],142
same,Population Apoptotic (%),[8],58%
same,Population Fragmented Nuclei (%),[8],29%
same,Population Healthy Nuclei (%),[8],52%
same,Population Hoechst High Intensity Objects (%),[8],2%
same,Population Membrane Permeable-Phenotype (%),[8],6%
same,Population Mitochondria Different-Phenotype (%),[8],12%
same,Population Mitotic Cells (%),[8],41%
same,Population Normal (%),[8],97%
same,Population Pyknosed Nuclei (%),[8],17%
same,Population Tubulin-Different-Phenotype (%),[8],62%
same,Total Cell Count,[8],141
same,Population Apoptotic (%),[9],54%
same,Population Fragmented Nuclei (%),[9],26%
same,Population Healthy Nuclei (%),[9],65%
same,Population Hoechst High Intensity Objects (%),[9],3%
same,Population Membrane Permeable-Phenotype (%),[9],1%
same,Population Mitochondria Different-Phenotype (%),[9],2%
same,Population Mitotic Cells (%),[9],45%
same,Population Normal (%),[9],96%
same,Population Pyknosed Nuclei (%),[9],8%
same,Population Tubulin-Different-Phenotype (%),[9],31%
same,Total Cell Count,[9],135
same,Population Apoptotic (%),[10],52%
same,Population Fragmented Nuclei (%),[10],29%
same,Population Healthy Nuclei (%),[10],48%
same,Population Hoechst High Intensity Objects (%),[10],7%
same,Population Membrane Permeable-Phenotype (%),[10],7%
same,Population Mitochondria Different-Phenotype (%),[10],10%
same,Population Mitotic Cells (%),[10],48%
same,Population Normal (%),[10],92%
same,Population Pyknosed Nuclei (%),[10],21%
same,Population Tubulin-Different-Phenotype (%),[10],57%
same,Total Cell Count,[10],124
same,Population Apoptotic (%),[11],38%
same,Population Fragmented Nuclei (%),[11],20%
same,Population Healthy Nuclei (%),[11],69%
same,Population Hoechst High Intensity Objects (%),[11],7%
same,Population Membrane Permeable-Phenotype (%),[11],1%
same,Population Mitochondria Different-Phenotype (%),[11],6%
same,Population Mitotic Cells (%),[11],61%
same,Population Normal (%),[11],92%
same,Population Pyknosed Nuclei (%),[11],9%
same,Population Tubulin-Different-Phenotype (%),[11],35%
same,Total Cell Count,[11],142
same,Population Apoptotic (%),[12],42%
same,Population Fragmented Nuclei (%),[12],32%
same,Population Healthy Nuclei (%),[12],56%
same,Population Hoechst High Intensity Objects (%),[12],5%
same,Population Membrane Permeable-Phenotype (%),[12],5%
same,Population Mitochondria Different-Phenotype (%),[12],9%
same,Population Mitotic Cells (%),[12],57%
same,Population Normal (%),[12],94%
same,Population Pyknosed Nuclei (%),[12],10%
same,Population Tubulin-Different-Phenotype (%),[12],54%
same,Total Cell Count,[12],140
CCCC(CCC)C(=O)O [VALPROIC ACID],Population Apoptotic (%),[1],42%
same,Population Fragmented Nuclei (%),[1],13%
same,Population Healthy Nuclei (%),[1],65%
same,Population Hoechst High Intensity Objects (%),[1],3%
same,Population Membrane Permeable-Phenotype (%),[1],2%
same,Population Mitochondria Different-Phenotype (%),[1],2%
same,Population Mitotic Cells (%),[1],57%
same,Population Normal (%),[1],96%
same,Population Pyknosed Nuclei (%),[1],21%
same,Population Tubulin-Different-Phenotype (%),[1],27%
same,Population Apoptotic (%),[2],57%
same,Population Fragmented Nuclei (%),[2],20%
same,Population Healthy Nuclei (%),[2],47%
same,Population Hoechst High Intensity Objects (%),[2],8%
same,Population Membrane Permeable-Phenotype (%),[2],10%
same,Population Mitochondria Different-Phenotype (%),[2],14%
same,Population Mitotic Cells (%),[2],42%
same,Population Normal (%),[2],91%
same,Population Pyknosed Nuclei (%),[2],31%
same,Population Tubulin-Different-Phenotype (%),[2],49%
same,Population Apoptotic (%),[3],30%
same,Population Fragmented Nuclei (%),[3],29%
same,Population Healthy Nuclei (%),[3],60%
same,Population Hoechst High Intensity Objects (%),[3],4%
same,Population Membrane Permeable-Phenotype (%),[3],1%
same,Population Mitochondria Different-Phenotype (%),[3],3%
same,Population Mitotic Cells (%),[3],70%
same,Population Normal (%),[3],95%
same,Population Pyknosed Nuclei (%),[3],9%
same,Population Tubulin-Different-Phenotype (%),[3],16%
same,Population Apoptotic (%),[4],43%
same,Population Fragmented Nuclei (%),[4],16%
same,Population Healthy Nuclei (%),[4],53%
same,Population Hoechst High Intensity Objects (%),[4],2%
same,Population Membrane Permeable-Phenotype (%),[4],4%
same,Population Mitochondria Different-Phenotype (%),[4],8%
same,Population Mitotic Cells (%),[4],56%
same,Population Normal (%),[4],97%
same,Population Pyknosed Nuclei (%),[4],30%
same,Population Tubulin-Different-Phenotype (%),[4],41%
same,Population Apoptotic (%),[5],42%
same,Population Fragmented Nuclei (%),[5],11%
same,Population Healthy Nuclei (%),[5],69%
same,Population Hoechst High Intensity Objects (%),[5],5%
same,Population Membrane Permeable-Phenotype (%),[5],1%
same,Population Mitochondria Different-Phenotype (%),[5],2%
same,Population Mitotic Cells (%),[5],57%
same,Population Normal (%),[5],95%
same,Population Pyknosed Nuclei (%),[5],19%
same,Population Tubulin-Different-Phenotype (%),[5],22%
same,Population Apoptotic (%),[6],48%
same,Population Fragmented Nuclei (%),[6],22%
same,Population Healthy Nuclei (%),[6],53%
same,Population Hoechst High Intensity Objects (%),[6],7%
same,Population Membrane Permeable-Phenotype (%),[6],3%
same,Population Mitochondria Different-Phenotype (%),[6],7%
same,Population Mitotic Cells (%),[6],51%
same,Population Normal (%),[6],92%
same,Population Pyknosed Nuclei (%),[6],24%
same,Population Tubulin-Different-Phenotype (%),[6],54%
same,Population Apoptotic (%),[7],50%
same,Population Fragmented Nuclei (%),[7],27%
same,Population Healthy Nuclei (%),[7],66%
same,Population Hoechst High Intensity Objects (%),[7],6%
same,Population Membrane Permeable-Phenotype (%),[7],0%
same,Population Mitochondria Different-Phenotype (%),[7],1%
same,Population Mitotic Cells (%),[7],50%
same,Population Normal (%),[7],93%
same,Population Pyknosed Nuclei (%),[7],5%
same,Population Tubulin-Different-Phenotype (%),[7],21%
same,Population Apoptotic (%),[8],38%
same,Population Fragmented Nuclei (%),[8],30%
same,Population Healthy Nuclei (%),[8],46%
same,Population Hoechst High Intensity Objects (%),[8],3%
same,Population Membrane Permeable-Phenotype (%),[8],5%
same,Population Mitochondria Different-Phenotype (%),[8],4%
same,Population Mitotic Cells (%),[8],61%
same,Population Normal (%),[8],96%
same,Population Pyknosed Nuclei (%),[8],23%
same,Population Tubulin-Different-Phenotype (%),[8],41%
same,Population Apoptotic (%),[9],55%
same,Population Fragmented Nuclei (%),[9],18%
same,Population Healthy Nuclei (%),[9],66%
same,Population Hoechst High Intensity Objects (%),[9],7%
same,Population Membrane Permeable-Phenotype (%),[9],0%
same,Population Mitochondria Different-Phenotype (%),[9],1%
same,Population Mitotic Cells (%),[9],44%
same,Population Normal (%),[9],92%
same,Population Pyknosed Nuclei (%),[9],14%
same,Population Tubulin-Different-Phenotype (%),[9],19%
same,Population Apoptotic (%),[10],48%
same,Population Fragmented Nuclei (%),[10],36%
same,Population Healthy Nuclei (%),[10],44%
same,Population Membrane Permeable-Phenotype (%),[10],4%
same,Population Mitochondria Different-Phenotype (%),[10],7%
same,Population Mitotic Cells (%),[10],51%
same,Population Pyknosed Nuclei (%),[10],19%
same,Population Tubulin-Different-Phenotype (%),[10],55%
same,Population Apoptotic (%),[11],60%
same,Population Fragmented Nuclei (%),[11],30%
same,Population Healthy Nuclei (%),[11],60%
same,Population Hoechst High Intensity Objects (%),[11],1%
same,Population Membrane Permeable-Phenotype (%),[11],0%
same,Population Mitochondria Different-Phenotype (%),[11],1%
same,Population Mitotic Cells (%),[11],40%
same,Population Normal (%),[11],98%
same,Population Pyknosed Nuclei (%),[11],8%
same,Population Tubulin-Different-Phenotype (%),[11],18%
same,Population Fragmented Nuclei (%),[12],33%
same,Population Healthy Nuclei (%),[12],51%
same,Population Hoechst High Intensity Objects (%),[12],5%
same,Population Membrane Permeable-Phenotype (%),[12],6%
same,Population Mitochondria Different-Phenotype (%),[12],5%
same,Population Mitotic Cells (%),[12],39%
same,Population Normal (%),[12],94%
same,Population Pyknosed Nuclei (%),[12],15%
same,Population Tubulin-Different-Phenotype (%),[12],46%
